# Test results taken from ChEMBL document CHEMBL3585276, “Topoisomerase I and II inhibitory activity, cytotoxicity, and structure-activity relationship study of dihydroxylated 2,6-diphenyl-4-aryl pyridines” (Bioorg Med Chem, 2015).
# Tested on: T47D
# Experiment: Cytotoxicity against human T47D cells measured on day 4 by CCK8 assay
# Type: functional, cell-based
# Conditions: 96 h
# Method in brief: (§1)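 Cells seeded at […], grown overnight in medium with 10% FBS at 37 °C under 5% CO2. On day 2 they were serum-starved 4 h, then exposed to graded compound concentrations. On day 4 CCK-8 was added for a further 4 h and absorbance read at 450 nm. IC50 came from a four-parameter logistic fit, mean ± SD of three experiments in triplicate.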
row,SMILES,IC50 [nM]
1,Oc1cccc(-c2cc(-c3ccoc3)cc(-c3ccccc3O)n2)c1,> 50000
2,CC[C@@]1(O)C(=O)OCc2c1cc1n(c2=O)Cc2cc3ccccc3nc2-1 [CAMPTOTHECIN],1840
3,Oc1ccc(-c2cc(-c3ccsc3)cc(-c3cccc(O)c3)n2)cc1,760
4,Oc1ccc(-c2cc(-c3ccsc3)cc(-c3ccc(O)cc3)n2)cc1,1770
5,Oc1ccc(-c2cc(-c3cccnc3)cc(-c3ccc(O)cc3)n2)cc1,2030
6,Oc1ccc(-c2cc(-c3cccs3)cc(-c3ccc(O)cc3)n2)cc1,11700
7,Oc1cccc(-c2cc(-c3ccsc3)cc(-c3ccccc3O)n2)c1,> 50000
8,Oc1ccc(-c2cc(-c3ccccn3)cc(-c3ccc(O)cc3)n2)cc1,1040
9,COc1cccc2c1C(=O)c1c(O)c3c(c(O)c1C2=O)C[C@@](O)(C(=O)CO)C[C@@H]3O[C@H]1C[C@H](N)[C@H](O)[C@H](C)O1 [DOXORUBICIN],1340
10,Oc1ccc(-c2cc(-c3ccccn3)cc(-c3ccccc3O)n2)cc1,> 50000
11,Oc1ccc(-c2cc(-c3ccoc3)cc(-c3ccc(O)cc3)n2)cc1,3460
12,Oc1ccc(-c2cc(-c3ccsc3)cc(-c3ccccc3O)n2)cc1,> 50000
13,Oc1ccc(-c2cc(-c3cccnc3)cc(-c3cccc(O)c3)n2)cc1,> 50000
14,Oc1cccc(-c2cc(-c3ccco3)cc(-c3ccccc3O)n2)c1,820

# Tested on: DU-145
# Experiment: Cytotoxicity against human DU145 cells measured on day 4 by CCK8 assay
# Type: functional, cell-based
# Conditions: DU-145, 96 h
# Method in brief: as §1
row,SMILES,IC50 [nM]
1,Oc1cccc(-c2cc(-c3ccoc3)cc(-c3ccccc3O)n2)c1,2790
2,CC[C@@]1(O)C(=O)OCc2c1cc1n(c2=O)Cc2cc3ccccc3nc2-1 [CAMPTOTHECIN],20
3,Oc1ccc(-c2cc(-c3ccsc3)cc(-c3cccc(O)c3)n2)cc1,2230
4,Oc1ccc(-c2cc(-c3ccsc3)cc(-c3ccc(O)cc3)n2)cc1,2060
5,Oc1ccc(-c2cc(-c3cccnc3)cc(-c3ccc(O)cc3)n2)cc1,240
6,Oc1ccc(-c2cc(-c3cccs3)cc(-c3ccc(O)cc3)n2)cc1,2190
7,Oc1cccc(-c2cc(-c3ccsc3)cc(-c3ccccc3O)n2)c1,> 50000
8,Oc1ccc(-c2cc(-c3ccccn3)cc(-c3ccc(O)cc3)n2)cc1,> 50000
9,Oc1ccc(-c2cc(-c3ccccn3)cc(-c3ccccc3O)n2)cc1,25400
10,Oc1ccc(-c2cc(-c3ccoc3)cc(-c3ccc(O)cc3)n2)cc1,3440
11,Oc1ccc(-c2cc(-c3ccsc3)cc(-c3ccccc3O)n2)cc1,> 50000
12,Oc1ccc(-c2cc(-c3cccnc3)cc(-c3cccc(O)c3)n2)cc1,6390
13,Oc1cccc(-c2cc(-c3ccco3)cc(-c3ccccc3O)n2)c1,1790

# Molecular target: T1, DNA topoisomerase 1 (Homo sapiens) (UniProt P11387)
# T1 sequence (whole entry): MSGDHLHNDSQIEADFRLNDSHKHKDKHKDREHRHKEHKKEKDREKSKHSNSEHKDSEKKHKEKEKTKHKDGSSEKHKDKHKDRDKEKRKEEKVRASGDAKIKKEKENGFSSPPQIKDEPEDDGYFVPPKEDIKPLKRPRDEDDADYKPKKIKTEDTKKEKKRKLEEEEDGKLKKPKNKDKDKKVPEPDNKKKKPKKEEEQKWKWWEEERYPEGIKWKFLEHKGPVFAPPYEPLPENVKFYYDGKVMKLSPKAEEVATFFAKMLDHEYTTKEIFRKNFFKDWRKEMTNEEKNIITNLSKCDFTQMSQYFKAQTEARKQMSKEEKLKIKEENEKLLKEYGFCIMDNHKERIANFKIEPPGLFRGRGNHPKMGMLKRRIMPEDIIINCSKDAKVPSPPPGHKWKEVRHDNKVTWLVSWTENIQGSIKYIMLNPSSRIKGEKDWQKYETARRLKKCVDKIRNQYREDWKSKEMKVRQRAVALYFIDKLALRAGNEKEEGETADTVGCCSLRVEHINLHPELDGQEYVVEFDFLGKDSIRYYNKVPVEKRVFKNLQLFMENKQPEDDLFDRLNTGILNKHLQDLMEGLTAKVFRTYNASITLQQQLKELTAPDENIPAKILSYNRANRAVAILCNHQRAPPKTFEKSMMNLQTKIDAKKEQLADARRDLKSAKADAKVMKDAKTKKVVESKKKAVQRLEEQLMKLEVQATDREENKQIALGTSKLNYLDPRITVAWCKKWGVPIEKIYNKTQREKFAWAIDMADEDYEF
# Experiment: Inhibition of recombinant human DNA topoisomerase-1 assessed as relaxation of supercoiled DNA pBR322 at 20 uM after 30 mins by agarose gel electrophoresis relative to control
# Conditions: not given
# Method in brief: (§2)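 Relaxation assay with 100 ng pBR322 plasmid DNA and 1 unit recombinant human topo I. Buffer was 10 mM Tris–HCl pH 7.9, 150 mM NaCl, 0.1% BSA, 1 mM spermidine and 5% glycerol, incubated 37 °C for 30 min with or without compound. Products were run on a 1% agarose gel in TAE at 15 V for 7 h and stained with ethidium bromide (0.5 µg/mL) for 30 min.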
row,inhibition [%],SMILES
1,7.5,Oc1ccc(-c2cc(-c3ccsc3)cc(-c3ccc(O)cc3)n2)cc1
2,5,Oc1ccc(-c2cc(-c3cccnc3)cc(-c3ccc(O)cc3)n2)cc1
3,0.9,Oc1ccc(-c2cc(-c3cccs3)cc(-c3ccc(O)cc3)n2)cc1
4,0,Oc1ccc(-c2cc(-c3ccoc3)cc(-c3ccc(O)cc3)n2)cc1
5,2.8,Oc1ccc(-c2cc(-c3cccnc3)cc(-c3cccc(O)c3)n2)cc1
6,0,Oc1cccc(-c2cc(-c3ccco3)cc(-c3ccccc3O)n2)c1

# Molecular target: DNA topoisomerase 2-alpha (Homo sapiens) (UniProt P11388)
# Experiment: Inhibition of recombinant human DNA topoisomerase-2alpha using supercoiled pBR322 plasmid DNA as substrate at 20 uM after 30 mins by agarose gel electrophoresis relative to control
# Conditions: not given
# Method in brief: (§3)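 200 ng supercoiled pBR322 with 1 unit human topo II, incubated 30 min at 30 °C with or without compound in 10 mM Tris–HCl pH 7.9, 50 mM NaCl, 5 mM MgCl2, 1 mM EDTA, 1 mM ATP and 15 µg/mL BSA. Reaction was stopped with 7 mM EDTA and run on 1% agarose in TAE at 25 V. Gel was stained with ethidium bromide, visualized under UV, and supercoiled DNA quantitated densitometrically.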
# Chain of DNA topoisomerase 2-alpha (Homo sapiens) (P11388 whole entry): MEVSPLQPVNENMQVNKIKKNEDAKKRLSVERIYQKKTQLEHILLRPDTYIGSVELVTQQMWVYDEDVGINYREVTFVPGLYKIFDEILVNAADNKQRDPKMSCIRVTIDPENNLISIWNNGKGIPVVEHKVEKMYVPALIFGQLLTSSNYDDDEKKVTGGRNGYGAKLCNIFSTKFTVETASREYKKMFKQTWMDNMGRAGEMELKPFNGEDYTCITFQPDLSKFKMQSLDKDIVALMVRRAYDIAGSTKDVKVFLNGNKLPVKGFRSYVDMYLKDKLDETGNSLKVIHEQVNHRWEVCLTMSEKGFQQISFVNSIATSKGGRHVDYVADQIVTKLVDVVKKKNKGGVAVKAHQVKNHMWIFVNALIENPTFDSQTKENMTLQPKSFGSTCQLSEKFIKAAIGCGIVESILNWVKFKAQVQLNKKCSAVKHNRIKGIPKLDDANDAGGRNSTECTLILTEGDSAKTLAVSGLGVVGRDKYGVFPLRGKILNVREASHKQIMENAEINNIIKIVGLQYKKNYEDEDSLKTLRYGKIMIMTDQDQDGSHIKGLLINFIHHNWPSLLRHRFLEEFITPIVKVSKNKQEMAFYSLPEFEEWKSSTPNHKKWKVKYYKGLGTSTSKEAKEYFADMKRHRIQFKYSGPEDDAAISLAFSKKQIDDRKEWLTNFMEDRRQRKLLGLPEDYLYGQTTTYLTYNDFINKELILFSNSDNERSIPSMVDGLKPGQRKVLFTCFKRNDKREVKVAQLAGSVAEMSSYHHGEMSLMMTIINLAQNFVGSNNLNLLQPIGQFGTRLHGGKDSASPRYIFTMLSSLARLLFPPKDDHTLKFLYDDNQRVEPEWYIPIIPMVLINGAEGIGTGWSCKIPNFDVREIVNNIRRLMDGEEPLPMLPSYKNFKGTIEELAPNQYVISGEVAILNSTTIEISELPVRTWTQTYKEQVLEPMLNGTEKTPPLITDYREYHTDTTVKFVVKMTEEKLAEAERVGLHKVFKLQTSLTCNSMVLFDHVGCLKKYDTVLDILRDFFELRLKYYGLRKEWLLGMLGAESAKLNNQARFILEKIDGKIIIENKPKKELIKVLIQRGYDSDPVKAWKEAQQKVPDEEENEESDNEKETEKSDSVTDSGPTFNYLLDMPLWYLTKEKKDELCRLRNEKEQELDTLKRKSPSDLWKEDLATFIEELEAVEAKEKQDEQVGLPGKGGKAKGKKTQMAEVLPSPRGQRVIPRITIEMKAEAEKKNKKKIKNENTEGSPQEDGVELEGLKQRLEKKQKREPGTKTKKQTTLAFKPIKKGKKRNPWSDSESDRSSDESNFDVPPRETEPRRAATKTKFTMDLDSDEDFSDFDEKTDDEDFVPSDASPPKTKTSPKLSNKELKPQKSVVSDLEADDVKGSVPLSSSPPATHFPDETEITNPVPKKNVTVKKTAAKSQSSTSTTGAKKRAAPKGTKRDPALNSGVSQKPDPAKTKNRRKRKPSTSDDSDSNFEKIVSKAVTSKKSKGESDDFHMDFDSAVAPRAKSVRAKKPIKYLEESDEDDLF
row,inhibition [%],SMILES
1,7,Oc1cccc(-c2cc(-c3ccoc3)cc(-c3ccccc3O)n2)c1
2,44.7,Oc1ccc(-c2cc(-c3ccsc3)cc(-c3cccc(O)c3)n2)cc1
3,57.9,Oc1ccc(-c2cc(-c3ccsc3)cc(-c3ccc(O)cc3)n2)cc1
4,25.7,Oc1ccc(-c2cc(-c3cccnc3)cc(-c3ccc(O)cc3)n2)cc1
5,30.3,Oc1ccc(-c2cc(-c3cccs3)cc(-c3ccc(O)cc3)n2)cc1
6,11,Oc1cccc(-c2cc(-c3ccsc3)cc(-c3ccccc3O)n2)c1
7,9.7,Oc1ccc(-c2cc(-c3ccsc3)cc(-c3ccccc3O)n2)cc1
8,21.5,Oc1cccc(-c2cc(-c3ccco3)cc(-c3ccccc3O)n2)c1

# Molecular target: T1, DNA topoisomerase 1 (Homo sapiens)
# Experiment: Inhibition of recombinant human DNA topoisomerase-1 assessed as relaxation of supercoiled DNA pBR322 at 100 uM after 30 mins by agarose gel electrophoresis relative to control
# Conditions: not given
# Method in brief: as §2
row,inhibition [%],SMILES
1,29.5,Oc1cccc(-c2cc(-c3ccoc3)cc(-c3ccccc3O)n2)c1
2,17.1,Oc1ccc(-c2cc(-c3ccsc3)cc(-c3cccc(O)c3)n2)cc1
3,61.7,Oc1ccc(-c2cc(-c3ccsc3)cc(-c3ccc(O)cc3)n2)cc1
4,8.7,Oc1ccc(-c2cc(-c3cccnc3)cc(-c3ccc(O)cc3)n2)cc1
5,86.3,Oc1ccc(-c2cc(-c3cccs3)cc(-c3ccc(O)cc3)n2)cc1
6,10.2,Oc1cccc(-c2cc(-c3ccsc3)cc(-c3ccccc3O)n2)c1
7,1.4,Oc1ccc(-c2cc(-c3ccccn3)cc(-c3ccc(O)cc3)n2)cc1
8,0.2,Oc1ccc(-c2cc(-c3ccccn3)cc(-c3ccccc3O)n2)cc1
9,74.9,Oc1ccc(-c2cc(-c3ccoc3)cc(-c3ccc(O)cc3)n2)cc1
10,13.8,Oc1ccc(-c2cc(-c3ccsc3)cc(-c3ccccc3O)n2)cc1
11,5.9,Oc1ccc(-c2cc(-c3cccnc3)cc(-c3cccc(O)c3)n2)cc1
12,90.1,Oc1cccc(-c2cc(-c3ccco3)cc(-c3ccccc3O)n2)c1

# Molecular target: DNA topoisomerase 2-alpha (Homo sapiens) (UniProt P11388)
# Experiment: Inhibition of recombinant human DNA topoisomerase-2alpha using supercoiled pBR322 plasmid DNA as substrate at 100 uM after 30 mins by agarose gel electrophoresis relative to control
# Conditions: not given
# Method in brief: as §3
row,inhibition [%],SMILES
1,62.1,Oc1cccc(-c2cc(-c3ccoc3)cc(-c3ccccc3O)n2)c1
2,91.5,Oc1ccc(-c2cc(-c3ccsc3)cc(-c3cccc(O)c3)n2)cc1
3,81.2,Oc1ccc(-c2cc(-c3ccsc3)cc(-c3ccc(O)cc3)n2)cc1
4,65.8,Oc1ccc(-c2cc(-c3cccnc3)cc(-c3ccc(O)cc3)n2)cc1
5,74.6,Oc1ccc(-c2cc(-c3cccs3)cc(-c3ccc(O)cc3)n2)cc1
6,78.2,Oc1cccc(-c2cc(-c3ccsc3)cc(-c3ccccc3O)n2)c1
7,27.4,Oc1ccc(-c2cc(-c3ccccn3)cc(-c3ccc(O)cc3)n2)cc1
8,7.8,Oc1ccc(-c2cc(-c3ccccn3)cc(-c3ccccc3O)n2)cc1
9,12,Oc1ccc(-c2cc(-c3ccoc3)cc(-c3ccc(O)cc3)n2)cc1
10,80.6,Oc1ccc(-c2cc(-c3ccsc3)cc(-c3ccccc3O)n2)cc1
11,14.8,Oc1ccc(-c2cc(-c3cccnc3)cc(-c3cccc(O)c3)n2)cc1
12,81.2,Oc1cccc(-c2cc(-c3ccco3)cc(-c3ccccc3O)n2)c1

# Tested on: HCT-15
# Experiment: Cytotoxicity against human HCT15 cells measured on day 4 by CCK8 assay
# Type: functional, cell-based
# Conditions: HCT-15, 96 h
# Method in brief: as §1
row,SMILES,IC50 [nM]
1,Oc1cccc(-c2cc(-c3ccoc3)cc(-c3ccccc3O)n2)c1,> 50000
2,CC[C@@]1(O)C(=O)OCc2c1cc1n(c2=O)Cc2cc3ccccc3nc2-1 [CAMPTOTHECIN],2820
3,Oc1ccc(-c2cc(-c3ccsc3)cc(-c3cccc(O)c3)n2)cc1,1180
4,Oc1ccc(-c2cc(-c3ccsc3)cc(-c3ccc(O)cc3)n2)cc1,1040
5,Oc1ccc(-c2cc(-c3cccnc3)cc(-c3ccc(O)cc3)n2)cc1,840
6,Oc1ccc(-c2cc(-c3cccs3)cc(-c3ccc(O)cc3)n2)cc1,> 50000
7,Oc1cccc(-c2cc(-c3ccsc3)cc(-c3ccccc3O)n2)c1,> 50000
8,Oc1ccc(-c2cc(-c3ccccn3)cc(-c3ccc(O)cc3)n2)cc1,> 50000
9,COc1cccc2c1C(=O)c1c(O)c3c(c(O)c1C2=O)C[C@@](O)(C(=O)CO)C[C@@H]3O[C@H]1C[C@H](N)[C@H](O)[C@H](C)O1 [DOXORUBICIN],1230
10,Oc1ccc(-c2cc(-c3ccccn3)cc(-c3ccccc3O)n2)cc1,> 50000
11,Oc1ccc(-c2cc(-c3ccoc3)cc(-c3ccc(O)cc3)n2)cc1,1530
12,Oc1ccc(-c2cc(-c3ccsc3)cc(-c3ccccc3O)n2)cc1,> 50000
13,Oc1ccc(-c2cc(-c3cccnc3)cc(-c3cccc(O)c3)n2)cc1,> 50000
14,Oc1cccc(-c2cc(-c3ccco3)cc(-c3ccccc3O)n2)c1,> 50000

# Tested on: HeLa
# Experiment: Cytotoxicity against human HeLa cells measured on day 4 by CCK8 assay
# Type: functional, cell-based
# Conditions: 96 h
# Method in brief: as §1
row,SMILES,IC50 [nM]
1,Oc1cccc(-c2cc(-c3ccoc3)cc(-c3ccccc3O)n2)c1,> 50000
2,CC[C@@]1(O)C(=O)OCc2c1cc1n(c2=O)Cc2cc3ccccc3nc2-1 [CAMPTOTHECIN],180
3,Oc1ccc(-c2cc(-c3ccsc3)cc(-c3cccc(O)c3)n2)cc1,2580
4,Oc1ccc(-c2cc(-c3ccsc3)cc(-c3ccc(O)cc3)n2)cc1,4370
5,Oc1ccc(-c2cc(-c3cccnc3)cc(-c3ccc(O)cc3)n2)cc1,600
6,Oc1ccc(-c2cc(-c3cccs3)cc(-c3ccc(O)cc3)n2)cc1,> 50000
7,Oc1cccc(-c2cc(-c3ccsc3)cc(-c3ccccc3O)n2)c1,> 50000
8,Oc1ccc(-c2cc(-c3ccccn3)cc(-c3ccc(O)cc3)n2)cc1,> 50000
9,COc1cccc2c1C(=O)c1c(O)c3c(c(O)c1C2=O)C[C@@](O)(C(=O)CO)C[C@@H]3O[C@H]1C[C@H](N)[C@H](O)[C@H](C)O1 [DOXORUBICIN],880
10,Oc1ccc(-c2cc(-c3ccccn3)cc(-c3ccccc3O)n2)cc1,> 50000
11,Oc1ccc(-c2cc(-c3ccoc3)cc(-c3ccc(O)cc3)n2)cc1,3420
12,Oc1ccc(-c2cc(-c3ccsc3)cc(-c3ccccc3O)n2)cc1,> 50000
13,Oc1ccc(-c2cc(-c3cccnc3)cc(-c3cccc(O)c3)n2)cc1,> 50000
14,Oc1cccc(-c2cc(-c3ccco3)cc(-c3ccccc3O)n2)c1,> 50000
